The list is not random: actives were taken first. Their share in the collection is about 2%.
CaV13 FRET inh: Disruptors of the CACNA1D IQ motif to Ca2+-dependent inactivation inhibitor domain association, primary screening, Förster resonance energy transfer in intact living …; HEK cells, CFP/YFP FRET ICDI-IQ, plate reader, 10 min; percent FRET-ratio fall versus neutral wells; AID 743397; 340,000 compounds, 0.098% hits; inhibition, % at 12.3 µM;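 active = mean replicate inhibition of at least 30% and at least 1% of replicates passing that level; inconclusive = only one of the two criteria is met; inactive = neither criterion is met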;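 note: 0% = median of the neutral control wells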
FN deposition inh: fibronectin deposition inhibition; 350,000 compounds, 0.086% hits; AH1F fibroblasts, Alexa488-fibronectin deposition fluorescence, overnight; inhibition, % at 12.6 µM;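 active = mean inhibition across replicates of 30% or more, regardless of how many single replicates reach that level; inconclusive = mean under 30% yet at least half of replicates reach 30%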;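 note: positive control wells lacked labelled fibronectin entirely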
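test system = AH1F fibroblasts assembling fluorescent fibronectin matrix | quantity = 10000 AH1F cells per well | buffer or medium = DMEM plus 2% serum, read in PBS | doses = single dose, pinned | incubation = 1 h cell attachment, overnight exposure to compound and label | detection = fluorescence at 485 nm excitation, 525 nm emission | read-out basis = inhibition from reduced deposited-fibronectin fluorescence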
CASP6 VEID inh: blocks human caspase-6 cleavage activity. P55212. purified caspase-6, Z-VEID-R110 cleavage fluorescence. inhibition, % at 12.5 µM. 350,000 compounds, 0.53% hits. AID 686996;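 active = mean inhibition across replicates at least about 35%, with every replicate also reaching that limit, limit read from the data; inconclusive = only one of the two criteria met; inactive = neither criterion met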;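 note: 0% = median of neutral control wells and 100% = no fluorescence left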
Target sequence (P55212 24-179 limits assumed): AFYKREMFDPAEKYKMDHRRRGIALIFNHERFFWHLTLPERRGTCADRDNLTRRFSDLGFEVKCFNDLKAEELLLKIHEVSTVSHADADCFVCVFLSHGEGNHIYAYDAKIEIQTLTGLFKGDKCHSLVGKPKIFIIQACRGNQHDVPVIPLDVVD
Target sequence (P55212 194-293 limits assumed): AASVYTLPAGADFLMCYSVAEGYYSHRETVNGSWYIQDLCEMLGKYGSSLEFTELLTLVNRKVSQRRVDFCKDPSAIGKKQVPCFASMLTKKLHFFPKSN
DENV2 CPE: protects cells from dengue virus 2 cytopathic effect | DENV2-infected cells, cytopathic effect rescue, plate reader | CPE inhibition, % at 9.99 µM | 350,000 compounds, 1.7% hits | AID 651640; in the data active = CPE inhibition above about 20%, passing the limit was not always enough; inconclusive = no clear call, values can overlap the other calls; tested in BHK-21 cells;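 note: 0% = median of neutral control wells and 100% = median of positive control wells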
XiGFP reactiv: activators of X-chromosome reactivation in mouse fibroblasts; XiGFP mouse fibroblasts, % GFP-positive cells imaging, 3 d; cells co-treated with 5-aza-dC sensitizer; scaled so ellipticine positive control = 100%; activation, % at 7.58 µM; 360,000 compounds, 0.055% hits; AID 743238;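 active = mean normalized replicate activation at least 10% and every replicate at or above 10%; inconclusive = only one of the two criteria met; inactive = mean below 10% and not all replicates reach 10%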;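 note: 0% = median of on-plate neutral control wells and 100% = ellipticine 6 µM median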
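System: 68-5-11 XiGFP fibroblast line | Buffer or medium: DMEM containing 5-aza-dC | Compound: Single point | Times: Compounds 3 days, fix/stain 15 min at room temperature | Benchmarks: Positive control ellipticine, 6 µM final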
Numbers without * were called inactive; ? = inconclusive; nt = no result given; + = active, no number.

SMILES | CaV13 FRET inh | FN deposition inh | CASP6 VEID inh | DENV2 CPE | XiGFP reactiv
Cc1ccccc1S(=O)(=O)N1CC(=O)N2[C@H](CO)[C@H](c3ccc(C#Cc4ccccc4)cc3)[C@@H]2C1 | nt | nt | 1.6 | 4.2 | 0.0
COc1ccc(CCNC(=O)c2cc(S(=O)(=O)N3CCCCC3)c[nH]2)cc1OC | 43.2* | -2.2 | 2.9 | 5.8 | -0.4
COc1ccc2c3c(n(C)c2c1)[C@@H](CO)N(C(=O)CN1CCOCC1)CC31CN(Cc2ccncc2)C1 | nt | nt | -4.7 | -2.3 | 0.2
COc1ccc(NC(=O)CSCC(=O)Nc2ccc(C)c(S(=O)(=O)N3CCCCCC3)c2)cc1 | -5.5 | -7.6 | 1.7 | ? | 0.2
Brc1ccc(OCc2nnc(SCC3CCCCC3)o2)cc1 | -3.3 | 0.0 | -3.5 | 28.9* | 0.1
C[C@H]1CN([C@@H](C)CO)C(=O)c2cc(NS(=O)(=O)c3ccc(F)cc3)ccc2O[C@H]1CN(C)S(=O)(=O)c1ccc(Cl)cc1 | nt | nt | 0.6 | 26.3* | -1.2
C[C@@H]1CN([C@@H](C)CO)C(=O)c2cc(NC(=O)C3CCCCC3)ccc2O[C@@H](C)CCCCO[C@H]1CN(C)C(=O)NC1CCCCC1 | nt | nt | 1.3 | -4.7 | 0.0
Nc1nccnc1C(=O)OCC(=O)c1ccc[nH]1 | -6.0 | nt | 4.5 | 33.1* | 0.1
CO[C@@H]1CN(C)C(=O)c2cc(NS(C)(=O)=O)ccc2OC[C@H](C)N(Cc2ccccn2)C[C@H]1C | nt | 3.2 | nt | nt | 0.0
O=C(COC(=O)c1ccc([N+](=O)[O-])s1)NCc1ccc(F)cc1 | -6.0 | nt | nt | nt | nt
C[C@H](CO)N1C[C@H](C)[C@@H](CN(C)C(=O)C2CC2)Oc2cc(-c3cccc(F)c3)ccc2S1(=O)=O | nt | 7.7 | nt | ? | -0.5
COc1ccc(CN(C)C[C@H]2Oc3ccc(NC(=O)C4CC4)cc3CC(=O)N([C@H](C)CO)C[C@@H]2C)cc1 | nt | nt | -1.7 | 79.2* | -0.6
FC(F)(F)c1nc2ccccc2n1CCNc1nc(CN2CCCCC2)cs1 | -6.4 | 1.0 | -11.3 | 29.7* | -0.1
NC(=O)CC(NC(=O)Cc1cccc2ccccc12)c1ccc(NCCc2ccccc2F)c([N+](=O)[O-])c1 (stereo not drawn) | -4.1 | 1.8 | 2.2 | 21.3* | 0.0
C[C@@H]1CN([C@@H](C)CO)C(=O)c2cc(NC(=O)NC3CCCCC3)ccc2O[C@H]1CN(C)S(C)(=O)=O | nt | -2.6 | -0.3 | nt | 0.3
C[C@@H]1CN([C@H](C)CO)C(=O)c2cccc(NS(=O)(=O)c3cccs3)c2O[C@H]1CN(C)Cc1ccc(Cl)c(Cl)c1 | nt | nt | -0.8 | 41.1* | 0.0
Cc1ccc(C)c(S(=O)(=O)N2CCN(C(=O)CSc3ccccc3)CC2)c1 | -1.8 | 3.4 | -0.4 | -5.4 | 0.2
CCOc1cc(N2CCOCC2)c(OCC)cc1NC(=O)CSc1n[nH]c(N)n1 | -1.9 | 0.6 | -3.1 | 6.3 | -0.1
O=C(O)c1ccc(N2C(=O)c3cccc4c(C(=O)O)ccc(c34)C2=O)cc1 | -7.3 | -0.4 | 53.4* | 3.1 | 0.1
Cc1nnc(NC(=O)CCn2c(=O)oc3ccc(Cl)cc32)s1 | -2.4 | 3.2 | -2.3 | 23.5* | 0.1
COc1ccc(CN(C)C[C@@H]2Oc3ccc(NC(=O)Nc4c(C)noc4C)cc3CC(=O)N([C@H](C)CO)C[C@@H]2C)cc1 | nt | 0.3 | -2.1 | 40.8* | 0.2
COc1ccccc1Cn1c(=S)[nH]c2cc(C(=O)N3CC(C)CC(C)C3)ccc2c1=O (stereo not drawn) | -8.8 | 0.1 | -0.8 | 22.1* | -0.1
CCc1nc2ccc(C(=O)NCCc3c[nH]c4ccccc34)cn2c1N(C=O)CCC(C)C | 38.2* | -7.4 | -5.5 | 2.6 | 0.1
CC(=O)Nc1ccc2c(c1)CC(=O)N(C)C[C@@H](C)[C@H](CN(C)S(C)(=O)=O)O2 | nt | -3.4 | nt | nt | 0.2
Cc1nc2cc(NC(=O)Nc3cccc([N+](=O)[O-])c3)ccc2n1C | -1.8 | -5.1 | -1.4 | 34.5* | 0.1
SMILES | CaV13 FRET inh | FN deposition inh | CASP6 VEID inh | DENV2 CPE | XiGFP reactiv
CCNC(=O)C[C@H]1CC[C@H]2[C@@H](COC[C@@H](O)CN2C(=O)C2CCCC2)O1 | nt | -5.6 | -0.1 | 107.3* | 0.1
O=C(Nc1ccc(SC(F)F)cc1)C1CC(=O)N(Cc2ccccc2)C1 (stereo not drawn) | -3.3 | -7.7 | 3.1 | 21.8* | 0.2
COc1ccc2c3c([nH]c2c1)[C@@H](CO)N(Cc1cccc(Cl)c1)CC31CCN(C(C)=O)CC1 | nt | nt | nt | 30.1* | 0.2
O=C1NN(c2ccccc2)C(=O)/C1=C/c1coc2ccccc2c1=O | -6.7 | nt | nt | nt | nt
COc1ccccc1CN(C)C[C@H]1OCc2ccccc2-c2c(n(C)c3ccccc23)C(=O)N([C@H](C)CO)C[C@H]1C | nt | 10.2 | 1.8 | 26.6* | 0.2
O=C1NC[C@H](CCCCN2C[C@H](Cc3ccc(O)cc3)N(CCC3CCCCC3)C(=O)C2=O)N(CC2CCCCC2)C1=O | -3.4 | -4.5 | 3.3 | 6.6 | -0.1
C[C@H](CO)N1C[C@H](C)[C@@H](CN(C)C(=O)CCCN(C)C)OCCCC[C@H](C)Oc2ccc(NC(=O)CCCN(C)C)cc2C1=O | nt | -21.0 | 0.5 | 84.8* | -0.1
CC(C)(CN1CCN(Cc2ccccc2)CC1)NS(=O)(=O)c1ccc(Cl)cc1 | -2.8 | -8.6 | -1.0 | 29.6* | 0.0
C[C@@H]1CN([C@H](C)CO)C(=O)Cc2cc(NC(=O)Cc3cn(C)c4ccccc34)ccc2O[C@@H]1CN(C)Cc1ccc(Cl)c(Cl)c1 | nt | nt | -0.1 | -3.3 | -0.1
COCC(=O)N1C[C@@H]2[C@H](c3ccccc31)[C@H](CO)N2C(=O)C1CCCCC1 | nt | 8.6 | nt | nt | 0.0
CN(C)CCNC(=O)c1cccc(S(=O)(=O)Nc2ccccc2F)c1 | -4.8 | -6.6 | 48.7* | 5.6 | 0.1
CC(=O)Nc1cccc2cc(S(=O)(=O)O)ccc12 | -3.7 | -1.8 | 43.6* | 1.7 | -0.1
CC(C)c1ccc(C(=O)N2CCCC(c3cc(C(=O)Nc4ccccc4Cl)no3)C2)cc1 (stereo not drawn) | -4.5 | 3.3 | 57.4* | 16.8 | 0.0
Cc1cccc(-c2ccc([C@H]3[C@@H](CO)N4CCCCN(C(=O)c5cccnc5)C[C@@H]34)cc2)c1 | nt | nt | -8.5 | 31.6* | 0.1
CC1(OC(=O)CCc2ccccc2)C(=O)C=C2C=C(c3ccc(C#N)cc3)N(c3ccccc3)C=C2C1=O (stereo not drawn) | -5.6 | -16.5 | -2.2 | 41.2* | 0.3
COc1ccc(NC(=O)Nc2ccccc2F)c([N+](=O)[O-])c1 | -4.7 | 7.4 | 39.1* | 6.6 | 0.0
Cc1noc(C)c1NC(=O)N(C)C[C@@H]1OCCCC[C@@H](C)Oc2ccc(NC(=O)Nc3ccc(F)cc3)cc2C(=O)N([C@H](C)CO)C[C@H]1C | nt | 7.2 | 0.8 | 1.9 | 0.2
C[C@H](CO)N1C[C@H](C)[C@H](CN(C)C(=O)NC2CCCCC2)Oc2ccc(NC(=O)Nc3cccc4ccccc34)cc2CC1=O | nt | nt | 4.4 | -3.9 | 0.1
